In data set [1] the test system is Canis familiaris. The data set can be described thus: Cardiotoxicity in spontaneously respiring dog assessed as degree of increase in heart rate at 0.35 to 2 mg/kg, iv relative to control. The format is toxicity, organism-based, Canis lupus familiaris. Further details: dose 0.35-2 mg/kg, route intravenous. To be noted: in vivo. The method, boiled down:
(§1)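 Anesthetized, spontaneously respiring dogs. Heart rate monitored by lead II EKG; blood pressure from right femoral artery by pressure transducer. Rise in heart rate (beats/min) scored ±=5-15, +=20-40, ++=40-60, +++=>60, n>4/dose; duration of the rise in h. Drug stocks freshly made in distilled water, diluted in physiological saline, kept on ice.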

The test system of data set [2] is Canis familiaris. The data set can be described thus: Cardiotoxicity in spontaneously respiring dog assessed as degree of increase in heart rate at 50 to 300 mg/kg, id relative to control. Format: toxicity, organism-based, Canis lupus familiaris. Also on record: dose 50-300 mg/kg, route intraduodenal. To be noted: in vivo, other. The method, boiled down: as §1

The subject of data set [3] is Canis familiaris. The data set can be described thus: Cardiotoxicity in spontaneously respiring dog assessed as degree of increase in heart rate at 150 to 300 mg/kg, it relative to control. The format is toxicity, organism-based, Canis lupus familiaris. Also on record: dose 150-300 mg/kg, route endotracheal. To be noted: in vivo, inhaled_or_intranasal. The method, boiled down:
as §1

For data set [4], the system named is Canis familiaris. The data set can be described thus: Cardiotoxicity in spontaneously respiring dog assessed as time of increase in heart rate at 0.35 to 2 mg/kg, iv relative to control. Format: toxicity, organism-based, Canis lupus familiaris. Also on record: dose 0.35-2 mg/kg, route intravenous. To be noted: in vivo. The method, boiled down:
as §1

Data set [5] deals with Canis familiaris. The data set can be described thus: Cardiotoxicity in spontaneously respiring dog assessed as time of increase in heart rate at 50 to 300 mg/kg, id relative to control. The note with it: in vivo, other. Also on record: dose 50-300 mg/kg, route intraduodenal. The format is toxicity, organism-based, Canis lupus familiaris. An outline of the steps: as §1
Data set [6] has as its system Canis familiaris. The data set can be described thus: Cardiotoxicity in spontaneously respiring dog assessed as time of increase in heart rate at 150 to 300 mg/kg, it relative to control. Format: toxicity, organism-based, Canis lupus familiaris. Also on record: dose 150-300 mg/kg, route endotracheal. To be noted: in vivo, inhaled_or_intranasal. An outline of the steps: as §1

Data set [7] concerns Canis familiaris. The data set can be described thus: Bronchodilator activity in dog assessed as time of inhibition of carbachol or histamine-induced bronchoconstriction at 0.35 to 2 mg/kg, iv relative to control. The format is functional, Canis lupus familiaris. To be noted: dose mg/kg 0.35-2. The method, boiled down:
(§2)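 Dog with airway cannulated through a nonbreathing valve. Bronchoconstriction induced by iv carbachol (2–4 µg/kg) or histamine diphosphate (20–50 µg/kg); airway pressure recorded by pressure transducer. Each compound tested against both agonists in different animals, and results were combined and averaged. Bronchodilation = % inhibition of control constriction; degree scored as +, ++, +++ (20-45, 45-70, >70%) from higher dose, ≥3 dogs/dose; duration in h.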

Data set [8] relates to Canis familiaris. The data set can be described thus: Bronchodilator activity in dog assessed as time of inhibition of carbachol or histamine-induced bronchoconstriction at 50 to 300 mg/kg, id relative to control. The format is functional, Canis lupus familiaris. To be noted: dose mg/kg 50-300; route intraduodenal. An outline of the steps:
as §2

Data set [9] concerns Canis familiaris. The data set can be described thus: Bronchodilator activity in dog assessed as time of inhibition of carbachol or histamine-induced bronchoconstriction at 150 to 300 mg/kg, it relative to control. The format is functional, Canis lupus familiaris. The note with it: dose mg/kg 150-300; route endotracheal. The method, boiled down: as §2
Data set [10] relates to Canis familiaris. The data set can be described thus: Bronchodilator activity in dog assessed as degree of inhibition of carbachol or histamine-induced bronchoconstriction at 0.35 to 2 mg/kg, iv relative to control. The note with it: dose mg/kg 0.35-2. The format is functional, Canis lupus familiaris. The method, boiled down:
as §2

For data set [11], the system named is Canis familiaris. The data set can be described thus: Bronchodilator activity in dog assessed as degree of inhibition of carbachol or histamine-induced bronchoconstriction at 50 to 300 mg/kg, id relative to control. The format is functional, Canis lupus familiaris. To be noted: dose mg/kg 50-300; route intraduodenal. An outline of the steps: as §2
Data set [12] has as its system Canis familiaris. The data set can be described thus: Bronchodilator activity in dog assessed as degree of inhibition of carbachol or histamine-induced bronchoconstriction at 150 to 300 mg/kg, it relative to control. The format is functional, Canis lupus familiaris. The note with it: dose mg/kg 150-300; route endotracheal. An outline of the steps: as §2
The test system of data set [13] is Canis familiaris. The data set can be described thus: Cardiotoxicity in spontaneously respiring dog assessed as degree of increase in heart rate at 0.3 to 2 mg/kg, iv relative to control. Format: toxicity, organism-based, Canis lupus familiaris. Also on record: dose 0.3-2 mg/kg, route intravenous. The note with it: in vivo. The method, boiled down:
(§3)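 Anesthetized, spontaneously respiring dogs. Heart rate was taken from a lead II EKG, and blood pressure from the right femoral artery by transducer. The increase in heart rate (beats/min) was scored on a graded scale with more than 4 dogs per dose, and its duration was recorded. Drugs were dissolved fresh in distilled water, diluted in physiological saline and kept on ice.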

The subject of data set [14] is Canis familiaris. The data set can be described thus: Cardiotoxicity in spontaneously respiring dog assessed as degree of increase in heart rate at 50 to 240 mg/kg, id relative to control. Format: toxicity, organism-based, Canis lupus familiaris. Also on record: dose 50-240 mg/kg, route intraduodenal. To be noted: in vivo, other. The method, boiled down:
as §3

For data set [15], the system named is Canis familiaris. The data set can be described thus: Cardiotoxicity in spontaneously respiring dog assessed as degree of increase in heart rate at 125 to 150 mg/kg, it relative to control. Format: toxicity, organism-based, Canis lupus familiaris. Also on record: dose 125-150 mg/kg, route endotracheal. The note with it: in vivo, inhaled_or_intranasal. The method, boiled down: as §3

The test system of data set [16] is Canis familiaris. The data set can be described thus: Cardiotoxicity in spontaneously respiring dog assessed as time of increase in heart rate at 0.3 to 2 mg/kg, iv relative to control. Format: toxicity, organism-based, Canis lupus familiaris. Also on record: dose 0.3-2 mg/kg, route intravenous. The note with it: in vivo. The method, boiled down:
as §3

Data set [17] relates to Canis familiaris. The data set can be described thus: Cardiotoxicity in spontaneously respiring dog assessed as time of increase in heart rate at 50 to 240 mg/kg, id relative to control. The format is toxicity, organism-based, Canis lupus familiaris. To be noted: in vivo, other. Further details: dose 50-240 mg/kg, route intraduodenal. An outline of the steps:
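Anesthetized, spontaneously respiring dogs. Heart rate monitored by lead II EKG, with blood pressure taken from the right femoral artery by pressure transducer and recorded on a polygraph. Drug stocks made fresh in distilled water, diluted in physiological saline and kept on ice. Dosing was iv, id or it as listed. The duration of the heart-rate increase was recorded in h, with more than 4 dogs per dose.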

Data set [18] deals with Canis familiaris. The data set can be described thus: Cardiotoxicity in spontaneously respiring dog assessed as time of increase in heart rate at 125 to 250 mg/kg, it relative to control. The format is toxicity, organism-based, Canis lupus familiaris. Also on record: dose 125-250 mg/kg, route endotracheal. The note with it: in vivo, inhaled_or_intranasal. The method, boiled down: as §3

The test system of data set [19] is Canis familiaris. The data set can be described thus: Bronchodilator activity in dog assessed as degree of inhibition of carbachol or histamine-induced bronchoconstriction at 125 to 250 mg/kg, it relative to control. Format: functional, Canis lupus familiaris. To be noted: dose mg/kg 125-250; route endotracheal. An outline of the steps: as §2
Data set [20] relates to Canis familiaris. The data set can be described thus: Bronchodilator activity in dog assessed as time of inhibition of carbachol or histamine-induced bronchoconstriction at 0.3 to 2 mg/kg, iv relative to control. The format is functional, Canis lupus familiaris. To be noted: dose mg/kg 0.3-2. An outline of the steps: as §2
The subject of data set [21] is Canis familiaris. The data set can be described thus: Bronchodilator activity in dog assessed as time of inhibition of carbachol or histamine-induced bronchoconstriction at 50 to 240 mg/kg, id relative to control. The note with it: dose mg/kg 50-240; route intraduodenal. Format: functional, Canis lupus familiaris. The method, boiled down:
as §2

The test system of data set [22] is Canis familiaris. The data set can be described thus: Bronchodilator activity in dog assessed as time of inhibition of carbachol or histamine-induced bronchoconstriction at 125 to 250 mg/kg, it relative to control. The format is functional, Canis lupus familiaris. To be noted: dose mg/kg 125-250; route endotracheal. The method, boiled down: as §2
For data set [23], the system named is Canis familiaris. The data set can be described thus: Bronchodilator activity in dog assessed as degree of inhibition of carbachol or histamine-induced bronchoconstriction at 0.3 to 2 mg/kg, iv relative to control. Format: functional, Canis lupus familiaris. To be noted: dose mg/kg 0.3-2. An outline of the steps:
as §2

The subject of data set [24] is Canis familiaris. The data set can be described thus: Bronchodilator activity in dog assessed as degree of inhibition of carbachol or histamine-induced bronchoconstriction at 50 to 240 mg/kg, id relative to control. Format: functional, Canis lupus familiaris. To be noted: dose mg/kg 50-240; route intraduodenal. The method, boiled down: as §2

These results are taken from ChEMBL document CHEMBL3272249, “Esters of N-tert-butylarterenol. Long-acting new bronchodilators with reduced cardiac effects” (J Med Chem, 1976).

A value given as a limit tells only on which side of the number the result lay.

Turning to `CC(C)(C)NC[C@H](O)c1ccc(O)c(O)c1`, the values for the Activity in the data set on Canis familiaris [1], in the data set with Canis familiaris [2] and in the data set on Canis familiaris [3] were 40%, 40% and 20%, respectively. Further, the Time was below 0.25 h with Canis familiaris [4]; 3 h with Canis familiaris [5]; 1 h with Canis familiaris [6]; above 1 h with Canis familiaris [7]; 3 h in the data set with Canis familiaris [8]; below 2 h with Canis familiaris [9]. Moreover, the “inhibition (INH)” value is listed as above 70% in the data set on Canis familiaris [10], 45% in the data set on Canis familiaris [11] and above 70% in the data set with Canis familiaris [12].

`CC(C)NCC(O)c1ccc(O)c(O)c1` (centres undefined) [ISOPROTERENOL]: the Activity in the data set with Canis familiaris [13] is above 60%; with Canis familiaris [14], 40%; in the data set on Canis familiaris [15], 20%. Besides, the Time is below 0.25 h in the data set on Canis familiaris [16]; 2 h with Canis familiaris [17]; 1 h in the data set with Canis familiaris [18]; below 1 h with Canis familiaris [20]; below 2 h with Canis familiaris [21]; below 1 h in the data set on Canis familiaris [22]. The “inhibition (INH)” value in the data set with Canis familiaris [19] is given as above 70%; in the data set on Canis familiaris [23], above 70%; in the data set with Canis familiaris [24] it was 20%.
